Measured values from different studies.
Protocols differ between the studies behind these lines.
BRD4 BD1: Bromodomain-containing protein 4, BD1 (BRD4, Homo sapiens, UniProt O60885)
OPRM1: Mu-type opioid receptor (OPRM1, Homo sapiens, UniProt P35372)
Slc6a4: Sodium-dependent serotonin transporter (Slc6a4, Rattus norvegicus, UniProt P31652)
CYP2A6: Cytochrome P450 2A6 (CYP2A6, Homo sapiens, UniProt P11509)

Compound | target | test | setting | endpoint | value
Oc1ccc(-c2nc(-c3ccncc3)c(-c3ccc(F)cc3)[nH]2)cc1 | BRD4 BD1 | binding, ITC | – | Kd | 3.42 µM
COc1cc(C2Oc3c(OC)cccc3C3CC(c4cc(C)ccc4O)=NN32)ccc1O (stereo not shown) | Prostaglandin E synthase 3 (Homo sapiens, UniProt Q15185) | binding, MST | – | Kd | 1.18 µM
CC1=CC(=O)CC(C)(C)[C@@]1(O)/C=C/C(C)=C\C(=O)O | PYL1 (Arabidopsis thaliana, UniProt Q8VZS8) | binding, MST | – | Kd | 63.7 µM
Cn1nnc2ccc(NC(=O)c3cccc(C(=O)O)c3)cc21 | BRD4 BD1 | binding, competition with immobilised ligand | – | Kd | 6.9 µM
CC(=O)N[C@H](C(=O)N1C[C@H](O)C[C@H]1C(=O)NCc1ccc(-c2scnc2C)cc1)C(C)(C)SCCCCCCNC(=O)C[C@@H]1N=C(c2ccc(Cl)cc2)c2c(sc(C)c2C)-n2c(C)nnc21 | Bromodomain-containing protein 4, BD2 (BRD4, Homo sapiens, UniProt O60885) | binding | – | Kd | 0.044 µM
OC[C@@]12C[C@@H]1[C@@H](n1cnc3c(NC(C4CCCC4)C4CCCC4)nc(Cl)nc31)[C@H](O)[C@@H]2O | OPRM1 | cell-free assay, radioligand | – | Ki | 3.5 µM
CN1CCN(Cc2cccc(Oc3ccccc3)c2)CC1 | Slc6a4 | ligand displacement, radioligand | – | Ki | > 20 µM
CCCCN1CCC(COC(=O)c2ccc(N)c(OCF)c2)CC1 | 5-hydroxytryptamine receptor 1D (HTR1D, Homo sapiens, UniProt P28221) | cell-free assay, radioligand | – | Ki | > 10 µM
C#Cc1ccc(-c2cc(=O)c3ccccc3o2)cc1 | CYP2A6 | enzyme activity, inhibitor | 6 min, pH 7.6 | Ki | > 25 µM
Cc1cc(N)nc(CCc2cccc([C@@H](N)Cc3cc(C)cc(N)n3)c2)c1 | Nitric oxide synthase 1 (Nos1, Rattus norvegicus, UniProt P29476) | enzyme activity, inhibitor | – | Ki | ~0.1 µM
C#Cc1ccccc1-c1cc(=O)c2ccccc2o1 | CYP2A6 | enzyme activity, inhibitor | 6 min, pH 7.6 | Ki | > 25 µM
CN(C)CCN(Cc1ccccc1)Cc1c(F)cccc1Cl | Slc6a4 | ligand displacement, radioligand | – | Ki | 0.212 µM
C#Cc1ccc2cc(-c3ccccc3)c(=O)oc2c1 | CYP2A6 | enzyme activity, inhibitor | 6 min, pH 7.6 | Ki | > 25 µM
O=C(NCC1CC1)c1cc(N2CC[C@H](O)C2)nc(N2CCC[C@@H](c3ccccc3)C2)n1 | N-acyl-phosphatidylethanolamine-hydrolyzing phospholipase D (Napepld, Mus musculus, UniProt Q8BH82) | enzyme activity, inhibitor, fluorescence | – | Ki | 0.18 µM
C#Cc1ccc2c(=O)cc(-c3ccccc3)oc2c1 | CYP2A6 | enzyme activity, inhibitor | 6 min, pH 7.6 | Ki | > 25 µM
Cc1c(C(=O)NN2CCOCC2)nn(-c2ccc(Cl)cc2Cl)c1-c1ccc(I)cc1 | OPRM1 | ligand displacement, radioligand | cell membranes | Ki | 2.14 µM
